ChEMBL document CHEMBL4024779, “Novel Terminal Bipheny-Based Diapophytoene Desaturases (CrtN) Inhibitors as Anti-MRSA/VISR/LRSA Agents with Reduced hERG Activity” (J Med Chem, 2018)
Calls of active or inactive are those of the source. The calls are words filed in the database; no cut-off is given here.

Columns and labels:
Cytochrome P450 2C9 = Cytochrome P450 2C9 (Homo sapiens, UniProt P11712); assay: Inhibition of CYP2C9 in human liver microsomes using diclofenac as substrate upto 10 uM after 10 mins in presence of NADPH by LC-MS/MS analysis; type: ADME
Sequence of Cytochrome P450 2C9 (P11712 whole entry): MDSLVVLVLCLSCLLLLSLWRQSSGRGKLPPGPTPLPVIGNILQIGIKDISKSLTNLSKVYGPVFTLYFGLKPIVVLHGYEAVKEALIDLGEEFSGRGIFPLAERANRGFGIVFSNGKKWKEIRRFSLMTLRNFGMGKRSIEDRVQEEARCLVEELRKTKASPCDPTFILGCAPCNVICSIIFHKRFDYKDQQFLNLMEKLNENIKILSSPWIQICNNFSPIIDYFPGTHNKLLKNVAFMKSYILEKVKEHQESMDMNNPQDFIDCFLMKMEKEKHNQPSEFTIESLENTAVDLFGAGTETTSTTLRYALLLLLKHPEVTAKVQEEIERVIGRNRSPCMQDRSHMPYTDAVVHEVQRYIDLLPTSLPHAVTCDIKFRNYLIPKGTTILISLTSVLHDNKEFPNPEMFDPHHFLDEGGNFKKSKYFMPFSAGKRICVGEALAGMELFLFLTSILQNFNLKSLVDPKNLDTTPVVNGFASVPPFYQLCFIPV

[1] = Oral bioavailability in mouse at 10 mg/kg administered as single dose by LC-MS/MS analysis; type: ADME, organism-based; conditions: in vivo
Staphylococcus aureus [2] = assay: In vivo anti-virulence activity against methicillin-resistant Staphylococcus aureus NF65Y infected in BALB/c mouse model assessed as reduction in bacterial load in kidney at 0.1 mg bid for 3.5 days administered intraperitoneally 6 hrs post infection by serial dilution method relative to vancomycin; type: functional, organism-based
Procedure, shortened: (§1)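 Mice infected retro-orbitally with S. aureus NF65Y (3.5 × 10^8 CFU) or XN108 (2.1 × 10^8 CFU). Test compound given i.p. b.i.d. starting 6 h post-infection. […] Log10 CFU per kidney and heart counted. Two-tailed Mann−Whitney test.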

[3] = molecular target: T1, 4,4'-diapophytoene desaturase (4,4'-diaponeurosporene-forming) (Staphylococcus aureus (strain MW2)) (UniProt Q8NUQ6); conditions: Staphylococcus aureus subsp. aureus MW2; USA400; 1 uM
T1 sequence (whole entry): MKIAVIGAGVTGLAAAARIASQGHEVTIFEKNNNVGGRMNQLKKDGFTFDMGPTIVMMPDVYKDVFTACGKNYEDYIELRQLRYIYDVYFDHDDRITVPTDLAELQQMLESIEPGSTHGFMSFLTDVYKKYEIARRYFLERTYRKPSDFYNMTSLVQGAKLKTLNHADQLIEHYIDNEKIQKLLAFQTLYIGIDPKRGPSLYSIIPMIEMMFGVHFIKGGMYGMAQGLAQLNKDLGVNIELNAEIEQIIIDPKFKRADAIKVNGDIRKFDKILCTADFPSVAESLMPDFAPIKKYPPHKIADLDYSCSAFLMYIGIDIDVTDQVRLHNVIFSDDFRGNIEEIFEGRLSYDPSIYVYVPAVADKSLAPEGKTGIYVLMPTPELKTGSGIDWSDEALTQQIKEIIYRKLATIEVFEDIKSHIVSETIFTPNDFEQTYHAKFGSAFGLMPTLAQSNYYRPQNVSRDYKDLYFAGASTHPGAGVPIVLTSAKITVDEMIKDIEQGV

[4] = Tmax in Sprague-Dawley rat at 10 mg/kg, po administered as single dose by LC-MS/MS analysis; type: ADME, organism-based; conditions: in vivo
[5] = Inhibition of CrtN in methicillin-resistant Staphylococcus aureus LRSA56 assessed as reduction in staphyloxanthin levels after 48 hrs by spectrophotometric method-based pigment inhibition assay
[6] = AUC (0 to 24 hrs) in mouse at 10 mg/kg, po administered as single dose by LC-MS/MS analysis; type: ADME, organism-based; design: time < 24 hr, dose 10 mg/kg, route oral; conditions: in vivo
[7] = molecular target: T1, 4,4'-diapophytoene desaturase (4,4'-diaponeurosporene-forming) (Staphylococcus aureus (strain MW2)); conditions: Staphylococcus aureus subsp. aureus MW2; USA400; 1 uM; remark: listed apart in the source
[8] = Cmax in Sprague-Dawley rat at 5 mg/kg, iv administered as single dose by LC-MS/MS analysis; type: ADME, organism-based; design: dose 5 mg/kg, route intravenous; conditions: in vivo
[9] = Inhibition of CrtN in methicillin-resistant Staphylococcus aureus LRSA202 assessed as reduction in staphyloxanthin levels after 48 hrs by spectrophotometric method-based pigment inhibition assay
Staphylococcus aureus [10] = assay: In vivo anti-virulence activity against methicillin-resistant Staphylococcus aureus LRSA56 infected in BALB/c mouse model assessed as reduction in bacterial load in heart at 0.1 mg bid for 3.5 days administered intraperitoneally 6 hrs post infection by serial dilution method relative to control; type: functional; design: scale not given: the % may be the effect or the level left
Procedure, shortened: (§2)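 Mice were infected by retro-orbital injection with LRSA56 (5.0 × 10^7 CFU) or LRSA202 (7.0 × 10^7 CFU). Compound was given intraperitoneally 6 h after infection. […] Log10 CFU was counted in kidneys and hearts, with groups compared by two-tailed Mann-Whitney test.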

Staphylococcus aureus [11] = assay: In vivo anti-virulence activity against Staphylococcus aureus NRS271 infected in BALB/c mouse model assessed as reduction in bacterial load in kidney at 0.2 mg bid for 3.5 days administered orally 6 hrs post infection by serial dilution method relative to control; type: functional, organism-based
Procedure, shortened: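 Mice were infected by retro-orbital injection with Mu50 (4.6 × 10^9 CFU) or NRS271 (3.5 × 10^8 CFU). Oral compound was given b.i.d. for 3.5 d, starting 6 h after infection. Log10 CFU was counted per kidney and per heart.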

Staphylococcus aureus [12] = assay: In vivo anti-virulence activity against Staphylococcus aureus Newman in mouse lethal infection model assessed as host survival rate at 0.1 mg bid for 3.5 days administered intraperitoneally 6 hrs post infection and measured on day 8; type: functional
Procedure, shortened: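 In a lethal sepsis model, mice (n=15) were challenged with 2 × 10^8 CFU S. aureus Newman. Animal survival was recorded daily through day 8.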

[13] = Inhibition of CrtN in methicillin-resistant Staphylococcus aureus NRS108 assessed as reduction in staphyloxanthin levels after 48 hrs by spectrophotometric method-based pigment inhibition assay
[14] = AUC (0 to 24 hrs) in Sprague-Dawley rat at 5 mg/kg, iv administered as single dose by LC-MS/MS analysis; type: ADME, organism-based; design: dose 5 mg/kg, time < 24 hr, route intravenous; conditions: in vivo
Staphylococcus aureus [15] = assay: In vivo anti-virulence activity against methicillin-resistant Staphylococcus aureus LRSA202 infected in BALB/c mouse model assessed as reduction in bacterial load in heart at 0.1 mg bid for 3.5 days administered intraperitoneally 6 hrs post infection by serial dilution method relative to control; type: functional, organism-based; procedure, shortened: as §2
Staphylococcus aureus [16] = assay: In vivo anti-virulence activity against methicillin-resistant Staphylococcus aureus XN108 infected in BALB/c mouse model assessed as reduction in bacterial load in kidney at 0.1 mg bid for 3.5 days administered intraperitoneally 6 hrs post infection by serial dilution method relative to linezolid; type: functional, organism-based; procedure, shortened: as §1
Cytochrome P450 3A4 = Cytochrome P450 3A4 (Homo sapiens, UniProt P08684); assay: Inhibition of CYP3A4 in human liver microsomes using midazolam as substrate upto 10 uM after 5 mins in presence of NADPH by LC-MS/MS analysis; type: ADME
Sequence of Cytochrome P450 3A4 (P08684 whole entry): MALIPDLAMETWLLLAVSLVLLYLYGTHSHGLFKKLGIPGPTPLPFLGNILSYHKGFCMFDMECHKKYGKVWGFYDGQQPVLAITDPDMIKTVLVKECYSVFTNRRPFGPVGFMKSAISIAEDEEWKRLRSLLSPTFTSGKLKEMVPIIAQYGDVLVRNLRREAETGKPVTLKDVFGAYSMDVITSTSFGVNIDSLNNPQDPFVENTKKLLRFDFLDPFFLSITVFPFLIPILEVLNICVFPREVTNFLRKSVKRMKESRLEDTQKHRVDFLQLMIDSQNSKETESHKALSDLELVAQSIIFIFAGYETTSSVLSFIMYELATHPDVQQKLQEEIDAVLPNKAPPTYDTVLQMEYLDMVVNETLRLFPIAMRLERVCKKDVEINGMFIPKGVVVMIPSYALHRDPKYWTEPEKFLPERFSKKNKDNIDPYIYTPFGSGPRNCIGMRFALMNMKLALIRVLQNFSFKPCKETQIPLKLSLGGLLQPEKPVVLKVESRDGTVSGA

[17] = Tmax in Sprague-Dawley rat at 5 mg/kg, iv administered as single dose by LC-MS/MS analysis; type: ADME, organism-based; conditions: in vivo
[18] = Inhibition of CrtN in methicillin-resistant Staphylococcus aureus HS663 assessed as reduction in staphyloxanthin levels after 48 hrs by spectrophotometric method-based pigment inhibition assay
Rattus norvegicus = assay: Toxicity in Sprague-Dawley rat at 60 to 1000 mg/kg, po administered as single dose assessed as poisoning symptoms measured immediately post administration; type: organism-based; conditions: in vivo
Procedure, shortened: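 Acute toxicity study: 30 rats randomly split into three groups and given a single oral dose (60, 250 or 1000 mg/kg) on day 1. Animals were watched for poisoning symptoms and mortality immediately after dosing and over a 2-week post-treatment period. Behaviour, water/food consumption and body weight were also tracked.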

[19] = Clearance in mouse at 2 mg/kg, iv administered as single dose by LC-MS/MS analysis; type: ADME, organism-based; conditions: in vivo
[20] = Inhibition of CrtN in methicillin-resistant Staphylococcus aureus XN108 assessed as reduction in staphyloxanthin levels after 48 hrs by spectrophotometric method-based pigment inhibition assay

With CN(C/C=C/c1ccc(-c2ccccc2)cc1)Cc1coc2ccccc12.Cl the IC50 (Cytochrome P450 2C9) was over 10000 nM, the bioavailability [1] was 83.8% and the Activity (Staphylococcus aureus [2]) was “Active”. For the same compound, the Survival [3] was 1%, the Tmax [4] was 2 h and the IC50 [5] was 1.8 nM. It also gave an AUC(0-t) at 24 h [6] of 4.53 µg·h/mL, a Survival [7] of 2.3% and a Cmax [8] of 4.61 µg/mL. For the same compound, the IC50 [9] was 1.6 nM, the Activity (Staphylococcus aureus [10]) was over 81.4% and the Activity (Staphylococcus aureus [11]) was “Active”. The Survival (Staphylococcus aureus [12]) was over 70%, the IC50 [13] was 5.6 nM and the AUC(0-t) at 24 h [14] was 2.81 µg·h/mL. The Activity (Staphylococcus aureus [15]) was “Active”, the Activity (Staphylococcus aureus [16]) was “Active” and the IC50 (Cytochrome P450 3A4) was over 10000 nM. For the same compound, the Tmax [17] was 4.8 min, the IC50 [18] was 0.02 nM and the Activity (Rattus norvegicus) was “Non-Toxic”. The clearance [19] was 1.84 L/h/kg and the IC50 [20] was 0.2 nM.
